Reference: ChEMBL document CHEMBL2169881, “Synthesis and biological activity of obatoclax derivatives as novel and potent SHP-1 agonists” (Eur J Med Chem, 2012)
Activity calls are given as the source filed them. No cut-off for these calls is given here.

Key:
Format in all cases: functional, cell-based
[1] = Cytotoxicity against human PLC5 cells by MTT assay
Summary of the method: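 MTT viability assay on PLC5 hepatocellular carcinoma cells maintained in DMEM with 10% FBS, penicillin, streptomycin and amphotericin B at 37 °C, 5% CO2. IC50 is the concentration giving 50% growth inhibition, interpolated from dose–response curves.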

[2] = molecular target: Tyrosine-protein phosphatase non-receptor type 6 (Homo sapiens) (UniProt P29350); test: Agonist activity at SHP1 in human PLC5 cells at 10 uM after 6 hrs by immunoprecipitation method
Sequence of Tyrosine-protein phosphatase non-receptor type 6 (Homo sapiens) (P29350 whole entry): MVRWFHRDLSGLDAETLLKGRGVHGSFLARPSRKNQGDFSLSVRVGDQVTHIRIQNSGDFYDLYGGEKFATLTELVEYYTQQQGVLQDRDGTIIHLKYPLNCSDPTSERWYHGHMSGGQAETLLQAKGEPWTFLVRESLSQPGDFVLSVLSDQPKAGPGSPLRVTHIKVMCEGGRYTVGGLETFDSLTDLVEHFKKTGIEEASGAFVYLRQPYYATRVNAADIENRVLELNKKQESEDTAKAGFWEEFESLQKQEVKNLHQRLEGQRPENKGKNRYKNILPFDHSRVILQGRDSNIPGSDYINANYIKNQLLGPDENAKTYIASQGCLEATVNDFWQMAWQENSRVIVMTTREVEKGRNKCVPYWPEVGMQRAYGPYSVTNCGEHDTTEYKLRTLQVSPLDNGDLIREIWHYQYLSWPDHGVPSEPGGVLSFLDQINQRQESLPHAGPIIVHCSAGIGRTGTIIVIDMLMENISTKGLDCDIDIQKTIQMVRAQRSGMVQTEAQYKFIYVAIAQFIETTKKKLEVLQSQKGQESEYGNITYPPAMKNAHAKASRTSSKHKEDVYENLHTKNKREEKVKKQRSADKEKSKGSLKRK

[3] = molecular target: Tyrosine-protein phosphatase non-receptor type 6 (Homo sapiens) (UniProt P29350); test: Agonist activity at SHP1 in human PLC5 cells assessed as inhibition of IL6-induced STAT3 phosphorylation at 10 uM incubated for 24 hrs prior to IL6-induction measured after 30 mins by sandwich ELISA
Summary of the method: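 PLC5 cells, cultured in DMEM/10% FBS with antibiotics at 37 °C, 5% CO2, were pretreated with compound at 10 μM for 24 h. IL-6 (10 ng/mL) stimulation followed for 30 min before STAT3 activity was read.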

[4] = molecular target: Tyrosine-protein phosphatase non-receptor type 6 (Homo sapiens) (UniProt P29350); test: Agonist activity at SHP1 in human PLC5 cells assessed as decrease in pSTAT3-mediated survivin level at 10 uM after 12 hrs by Western blot analysis
Summary of the method: (§1)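 PLC5 cells (ATCC) grown in DMEM with 10% FBS, penicillin G, streptomycin and amphotericin B at 37 °C, 5% CO2. Cells treated at 10 μM for 12 h. Lysates immunoblotted for p-STAT3, STAT3, SHP-1, Mcl-1, survivin, cyclin D1, PARP, with actin as loading control.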

[5] = molecular target: Tyrosine-protein phosphatase non-receptor type 6 (Homo sapiens) (UniProt P29350); test: Agonist activity at SHP1 in human PLC5 cells assessed as increase in SHP1 level at 10 uM after 12 hrs by Western blot analysis; summary of the method: as §1
[6] = molecular target: Tyrosine-protein phosphatase non-receptor type 6 (Homo sapiens) (UniProt P29350); test: Agonist activity at SHP1 in human PLC5 cells assessed as decrease in pSTAT3-mediated cyclinD1 level at 10 uM after 12 hrs by Western blot analysis; summary of the method: as §1
[7] = molecular target: Tyrosine-protein phosphatase non-receptor type 6 (Homo sapiens) (UniProt P29350); test: Agonist activity at SHP1 in human PLC5 cells assessed as inhibition of STAT3 Y705 phosphorylation at 10 uM after 12 hrs by Western blot analysis; summary of the method: as §1
[8] = molecular target: Tyrosine-protein phosphatase non-receptor type 6 (Homo sapiens) (UniProt P29350); test: Agonist activity at SHP1 in human PLC5 cells assessed as decrease in pSTAT3-mediated Mcl1 level at 10 uM after 12 hrs by Western blot analysis; summary of the method: as §1

Structure (SMILES): COc1cc(-c2cc3ccccc3n2C(=O)OC(C)(C)C)[nH]c1/C=C1/SC(=O)NC1=O
- IC50 [1]: > 40 µM

Structure (SMILES): COc1cc(-c2cc3ccccc3n2C(=O)OC(C)(C)C)[nH]c1/C=C1\C(=O)Nc2ccccc21
- IC50 [1]: > 40 µM

Structure (SMILES): COC1=CC(c2cccs2)=N/C1=C\c1ccc[nH]1
- IC50 [1]: > 40 µM

Structure (SMILES): COC1=CC(c2cc3cc(Br)ccc3[nH]2)=N/C1=C\c1ccc[nH]1
- Activity [2]: Active
- inhibition [3]: Active
- Activity [4]: Active
- Activity [5]: Active
- Activity [6]: Active
- inhibition [7]: Active
- Activity [8]: Active
- IC50 [1]: 6.3 µM

Structure (SMILES): COC1=CC(c2cc3ccccc3n2C(=O)OC(C)(C)C)=N/C1=C\c1ccc[nH]1
- IC50 [1]: > 40 µM

Structure (SMILES): COC1=CC(c2cc3ccccc3[nH]2)=N/C1=C\c1[nH]c(C)cc1C [OBATOCLAX]
- IC50 [1]: 12.1 µM

Structure (SMILES): COC1=CC(c2cc3ccccc3[nH]2)=N/C1=C\c1ccc(-c2cc3ccccc3[nH]2)[nH]1
- Activity [2]: Active
- inhibition [3]: Active
- Activity [4]: Active
- Activity [5]: Active
- Activity [6]: Active
- inhibition [7]: Active
- Activity [8]: Active
- IC50 [1]: 15.9 µM

Structure (SMILES): COC1=CC(c2cccs2)=N/C1=C\c1[nH]c(C)cc1C
- IC50 [1]: > 40 µM

Structure (SMILES): COC1=CC(c2ccco2)=N/C1=C\c1ccc[nH]1
- Activity [4]: inactive
- Activity [5]: inactive
- Activity [6]: inactive
- inhibition [7]: inactive
- Activity [8]: inactive
- IC50 [1]: > 40 µM

Structure (SMILES): COc1cc(-c2cc3ccccc3[nH]2)[nH]c1C1SCCCS1
- IC50 [1]: > 40 µM

Structure (SMILES): COC1=CC(c2cc3ccccc3[nH]2)=N/C1=C\c1cccs1
- IC50 [1]: > 40 µM

Structure (SMILES): COc1cc(-c2cc3ccccc3[nH]2)[nH]c1/C=C1/SC(=O)NC1=O
- IC50 [1]: 27.5 µM

Structure (SMILES): COc1cc(-c2cc3ccccc3[nH]2)[nH]c1/C=C1\C(=O)Nc2ccccc21
- IC50 [1]: 35.4 µM

Structure (SMILES): COC1=CC(c2cc3ccccc3n2C(=O)OC(C)(C)C)=N/C1=C\c1[nH]c(C)cc1C
- IC50 [1]: 28.4 µM

Structure (SMILES): COC1=CC(c2cccs2)=N/C1=C\c1cccs1
- IC50 [1]: 25.9 µM

Structure (SMILES): COC1=CC(c2cc3ccccc3[nH]2)=N/C1=C\c1ccc[nH]1
- Activity [2]: Active
- inhibition [3]: Active
- Activity [4]: Active
- Activity [5]: Active
- Activity [6]: Active
- inhibition [7]: Active
- Activity [8]: Active
- IC50 [1]: 13.2 µM
